In ChEMBL document CHEMBL5712907, “Inhibition of super enhancer downregulates the expression of KLF5 in basal-like breast cancers” (Int J Biol Sci, 2018):
Calls of active or inactive are those of the source.

Experiments:
HCC1937 [1] = assay: Downregulation of FGFBP in human HCC1937 cells treated at 1 to 3 uM for 24 hrs by immunoblotting analysis; type: functional, cell-based; conditions: dose 1-3 µM
Summary of the method: (§1)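 HCC1806 or HCC1937 cells (RPMI-1640, 10% FBS, 37 °C, 5% CO2) treated 24 h; lysed with protease inhibitors, protein assayed, equal amounts run on SDS-PAGE, blotted to PVDF, blocked in 5% milk/PBS-0.2% Tween-20, probed for KLF5, FGFBP, p21, c-MYC and GAPDH loading control; HRP secondary, ECL detection.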

HCC1937 [2] = assay: Inhibition of cell growth in human HCC1937 cells infected with pCDH-3 Flag tagged KLF5 assessed as ectopic KLF5 expression at 100 to 10000 nM for 72 hrs by SRB assay; type: functional, cell-based; conditions: dose 100-10000 nM
Summary of the method: (§2)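 HCC1806 or HCC1937 cells infected with pCDH-3×Flag-KLF5 or empty pCDH vector lentivirus, plated in 96-well format and treated 72 h; inhibition rate by sulforhodamine B staining read at 560 nm; experimental triplicates, SD.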

HCC1937 [3] = assay: Induction of cell cycle arrest in human HCC1937 cells assessed as decrease in accumulation of cells at S phase at 0.3 to 1 uM for 24 hrs by flow cytometric analysis; type: functional, cell-based; conditions: dose 0.3-1 µM
Summary of the method: (§3)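 HCC1806 or HCC1937 cells seeded, cultured overnight, treated 24 h; fixed in 70% ethanol, RNase A 40 µg/ml, propidium iodide 10 µg/ml; flow cytometry with G1, S and G2/M percentages; experimental triplicates, SD.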

HCC1937 [4] = assay: Effect on human HCC1937 cells assessed as reduction in KLF5 mRNA at 1 uM for 12 to 24 hrs by qPCR analysis; type: functional, cell-based; conditions: time 12-24 hrs
Summary of the method: (§4)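 HCC1806 or HCC1937 cells treated with 1 μM for 12 h or 24 h; KLF5 mRNA quantified by qPCR; experimental triplicates, SD, t-test.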

HCC1806 [5] = assay: Downregulation of KLF5 in human HCC1806 cells treated at 1 uM by immunoblotting analysis; type: functional, cell-based; conditions: time 12-72 hrs, TDE = time-dependent effect
Summary of the method: (§5)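 Time course: HCC1806 or HCC1937 cells exposed to 1 μM for the indicated times, pellets collected at each time point and lysed with protease inhibitors; equal protein immunoblotted after SDS-PAGE/PVDF transfer for KLF5, GAPDH loading control, ECL detection.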

HCC1937 [6] = assay: Induction of cell cycle arrest in human HCC1937 cells assessed as increase in accumulation of cells at G1 phase at 0.3 to 1 uM for 24 hrs by flow cytometric analysis; type: functional, cell-based; conditions: dose 0.3-1 µM; summary of the method: as §3
HCC1937 [7] = assay: Downregulation of KLF5 in human HCC1937 cells treated at 1 uM by immunoblotting analysis; type: functional, cell-based; conditions: time 12-72 hrs, TDE = time-dependent effect; summary of the method: as §5
HCC1806 [8] = assay: Induction of cell cycle arrest in human HCC1806 cells assessed as increase in accumulation of cells at G1 phase at 0.3 to 1 uM for 24 hrs by flow cytometric analysis; type: functional, cell-based; conditions: dose 0.3-1 µM; summary of the method: as §3
HCC1806 [9] = assay: Inhibition of cell growth in human HCC1806 cells infected with pCDH-3 Flag tagged KLF5 assessed as ectopic KLF5 expression at 100 to 10000 nM for 72 hrs by SRB assay; type: functional, cell-based; conditions: dose 100-10000 nM; summary of the method: as §2
HCC1806 [10] = assay: Upregulation of p21 in human HCC1806 cells treated at 1 to 3 uM for 24 hrs by immunoblotting analysis; type: functional, cell-based; conditions: dose 1-3 µM; summary of the method: as §1
HCC1806 [11] = assay: Effect on human HCC1806 cells assessed as reduction in KLF5 mRNA at 1 uM for 12 to 24 hrs by qPCR analysis; type: functional, cell-based; conditions: time 12-24 hrs; summary of the method: as §4
HCC1806 [12] = assay: Induction of cell cycle arrest in human HCC1806 cells assessed as decrease in accumulation of cells at S phase at 0.3 to 1 uM for 24 hrs by flow cytometric analysis; type: functional, cell-based; conditions: dose 0.3-1 µM; summary of the method: as §3
HCC1937 [13] = assay: Upregulation of p21 in human HCC1937 cells treated at 1 to 3 uM for 24 hrs by immunoblotting analysis; type: functional, cell-based; conditions: dose 1-3 µM; summary of the method: as §1
HCC1806 [14] = assay: Downregulation of FGFBP in human HCC1806 cells treated at 1 to 3 uM for 24 hrs by immunoblotting analysis; type: functional, cell-based; conditions: dose 1-3 µM; summary of the method: as §1
HCC1937 [15] = assay: Potency index, ratio of test compound to (S)-tert-butyl 2-(4-(4-chlorophenyl)-2,3,9-trimethyl-6H-thieno[3,2-f] [1,2,4]triazolo[4,3-a] [1,4]diazepin-6-yl)acetate for effect on human HCC1937 cells assessed as reduction in c-MYC level at 0.1 to 3 uM for 24 hrs; type: functional; conditions: dose 0.1-3 µM
HCC1937 [16] = assay: Inhibition of cell growth in human HCC1937 cells infected with pCDH-3 Flag tagged KLF5 assessed as ectopic KLF5 expression at 0.01 to 10000 nM for 72 hrs by SRB assay; type: functional, cell-based; conditions: dose 0.01-10000 nM
Summary of the method: (§6)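 Cells infected with pCDH-3×Flag-KLF5 lentivirus, or vector control lentivirus, were plated and treated for 72 h. Inhibition rate measured by SRB assay. Experimental triplicates, SD shown.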

HCC1806 [17] = assay: Potency index, ratio of test compound to (S)-tert-butyl 2-(4-(4-chlorophenyl)-2,3,9-trimethyl-6H-thieno[3,2-f] [1,2,4]triazolo[4,3-a] [1,4]diazepin-6-yl)acetate for effect on human HCC1806 cells assessed as reduction in c-MYC level at 0.1 to 3 uM for 24 hrs; type: functional; conditions: dose 0.1-3 µM
HCC1937 [18] = assay: Induction of cell cycle arrest in human HCC1937 cells assessed as increase in accumulation of cells at G1 phase at 0.1 to 0.3 uM for 24 hrs by flow cytometric analysis; type: functional, cell-based; conditions: dose 0.1-0.3 µM
Summary of the method: (§7)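 Seeded cells were cultured overnight, then treated with compound for 24 h. Fixed in 70 % ethanol, treated with 40 µg/ml RNase A and stained with 10 µg/ml propidium iodide. Analysed by flow cytometry for G1, S and G2/M fractions. Experimental triplicates, SD shown.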

HCC1806 [19] = assay: Inhibition of cell growth in human HCC1806 cells infected with pCDH-3 Flag tagged KLF5 assessed as ectopic KLF5 expression at 0.01 to 10000 nM for 72 hrs by SRB assay; type: functional, cell-based; conditions: dose 0.01-10000 nM; summary of the method: as §6
HCC1806 [20] = assay: Induction of cell cycle arrest in human HCC1806 cells assessed as increase in accumulation of cells at G1 phase at 0.3 uM for 24 hrs by flow cytometric analysis; type: functional, cell-based; summary of the method: as §7
HCC1937 [21] = assay: Cytotoxicity against human HCC1937 cells assessed as reduction in cell viability at 10 to 10000 nM for 72 hrs by SRB assay; type: functional, cell-based; conditions: dose 10-10000 nM
Summary of the method: (§8)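 HCC1806 or HCC1937 cells grown in RPMI-1640 with 10 % FBS at 37 °C, 5 % CO2, then exposed to graded compound concentrations for 72 h. Viability read by sulforhodamine B staining, absorbance at 560 nm. Experimental triplicates, SD shown.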

HCC1806 [22] = assay: Inhibition of DNA synthesis in human HCC1806 cell at 0.1 to 0.3 uM measured for 24 hrs by Edu incorporation assay; type: functional, cell-based; conditions: dose 0.1-0.3 µM
Summary of the method: (§9)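 After 24 h treatment at different concentrations, cells were EdU-labelled with the Click-iT imaging kit, fixed and DNA-stained. Fluorescence micrographs were taken and five random fields counted per sample. Result given as % EdU-positive (EdU-positive/total cells). Experimental triplicates, SD shown.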

HCC1806 [23] = assay: Cytotoxicity against human HCC1806 cells assessed as reduction in cell viability at 10 to 10000 nM for 72 hrs by SRB assay; type: functional, cell-based; conditions: dose 10-10000 nM; summary of the method: as §8
HCC1937 [24] = assay: Potency index, ratio of test compound to (S)-tert-butyl 2-(4-(4-chlorophenyl)-2,3,9-trimethyl-6H-thieno[3,2-f] [1,2,4]triazolo[4,3-a] [1,4]diazepin-6-yl)acetate for effect on human HCC1937 cells assessed as reduction in KLF5 level at 0.1 to 3 uM for 24 hrs; type: functional; conditions: dose 0.1-3 µM
HCC1937 [25] = assay: Inhibition of DNA synthesis in human HCC1937 cell at 0.1 to 0.3 uM measured for 24 hrs by Edu incorporation assay; type: functional, cell-based; conditions: dose 0.1-0.3 µM; summary of the method: as §9
HCC1937 [26] = assay: Induction of cell cycle arrest in human HCC1937 cells assessed as increase in accumulation of cells at G1 phase at 0.3 uM for 24 hrs by flow cytometric analysis; type: functional, cell-based; summary of the method: as §7
HCC1806 [27] = assay: Induction of cell cycle arrest in human HCC1806 cells assessed as increase in accumulation of cells at G1 phase at 0.1 to 0.3 uM for 24 hrs by flow cytometric analysis; type: functional, cell-based; conditions: dose 0.1-0.3 µM; summary of the method: as §7
HCC1806 [28] = assay: Potency index, ratio of test compound to (S)-tert-butyl 2-(4-(4-chlorophenyl)-2,3,9-trimethyl-6H-thieno[3,2-f] [1,2,4]triazolo[4,3-a] [1,4]diazepin-6-yl)acetate for effect on human HCC1806 cells assessed as reduction in KLF5 level at 0.1 to 3 uM for 24 hrs; type: functional; conditions: dose 0.1-3 µM
HCC1937 [29] = assay: Effect on KLF5 suppression in human HCC1937 cells at 50 to 200 nM for 24 hrs by immunoblotting analysis; type: functional, cell-based; conditions: dose 50-200 nM
Summary of the method: (§10)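 Cells in RPMI-1640/10 % FBS treated with compound for 24 h, lysed with protease inhibitor cocktail, and protein quantified. Equal protein run on SDS-PAGE and blotted to PVDF. Blocked in 5 % milk in PBS-0.2 % Tween-20, probed for KLF5, c-MYC and FGF2, with GAPDH as loading control. HRP secondary antibody, ECL detection.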

HCC1937 [30] = assay: Effect on FGFPB suppression in human HCC1937 cells at 50 to 200 nM for 24 hrs by immunoblotting analysis; type: functional, cell-based; conditions: dose 50-200 nM
HCC1806 [31] = assay: Effect on KLF5 suppression in human HCC1806 cells at 50 to 200 nM for 24 hrs by immunoblotting analysis; type: functional, cell-based; conditions: dose 50-200 nM; summary of the method: as §10
HCC1806 [32] = assay: Effect on c-MYC suppression in human HCC1806 cells at 50 to 200 nM for 24 hrs by immunoblotting analysis; type: functional, cell-based; conditions: dose 50-200 nM; summary of the method: as §10
HCC1937 [33] = assay: Effect on c-MYC suppression in human HCC1937 cells at 50 to 200 nM for 24 hrs by immunoblotting analysis; type: functional, cell-based; conditions: dose 50-200 nM; summary of the method: as §10
HCC1806 [34] = assay: Effect on FGFPB suppression in human HCC1806 cells at 50 to 200 nM for 24 hrs by immunoblotting analysis; type: functional, cell-based; conditions: dose 50-200 nM

Cc1sc2c(c1C)C(c1ccc(Cl)cc1)=N[C@@H](CC(=O)OC(C)(C)C)c1nnc(C)n1-2
active: Activity (HCC1937 [1]) | inhibition (HCC1937 [2]) | Activity (HCC1937 [3]) | Activity (HCC1937 [4]) | Activity (HCC1806 [5]) Tde | Activity (HCC1937 [6]) | Activity (HCC1937 [7]) Tde | Activity (HCC1806 [8]) | inhibition (HCC1806 [9]) | Activity (HCC1806 [10]) | Activity (HCC1806 [11]) | Activity (HCC1806 [12]) | Activity (HCC1937 [13]) | Activity (HCC1806 [14])

Cc1nnn(C)c1-c1cnc2c3c4cnn(C)c4ccc3n([C@H](c3ccccc3)C3CCOCC3)c2c1
active: inhibition (HCC1937 [16]) | Activity (HCC1937 [18]) | inhibition (HCC1806 [19]) | Activity (HCC1806 [20]) | Activity (HCC1937 [21]) | inhibition (HCC1806 [22]) | Activity (HCC1806 [23]) | inhibition (HCC1937 [25]) | Activity (HCC1937 [26]) | Activity (HCC1806 [27])
~10: Ratio (HCC1937 [15]) | Ratio (HCC1806 [17]) | Ratio (HCC1937 [24]) | Ratio (HCC1806 [28])

CN(C)C/C=C/C(=O)Nc1ccc(C(=O)Nc2cccc(Nc3ncc(Cl)c(-c4c[nH]c5ccccc45)n3)c2)cc1
active: Activity (HCC1937 [21]) | Activity (HCC1937 [29]) | Activity (HCC1937 [30]) | Activity (HCC1806 [23]) | Activity (HCC1806 [31]) | Activity (HCC1806 [32]) | Activity (HCC1937 [33]) | Activity (HCC1806 [34])
